HUVEC inhibit – blocks proliferation of human endothelial cells; HUVEC proliferation, CellTiter-Glo luminescence, 72 h; hits give low values; viability, % at 10 µM (by protocol); 1.1% of 86,000 active; AID 648;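 active means viability at or below 30%; inactive means viability above 30%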;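 further: 100% = median luminescence of DMSO-only cell control wells on each plate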
PTEN del growth – growth suppressors of cells with PTEN tumor suppressor deletion. HCT116 PTEN-null viability, CellTiter-Glo, 60 h; hits give low values. AID 827. 1.2% of 140,000 active. viability, % at 10 µM;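 active means viability at or below a set limit, 4 SD under the median of all tested compounds, cut at about 3.7% in these data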;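 further: PTEN knockout HCT116 line with beta catenin targeted HCT116 as companion control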
bCat KO growth – beta-catenin-lacking colon tumor cell growth suppression | HCT116 beta-catenin knockout viability, CellTiter-Glo, 60 h; hits give low values | 1.5% of 140,000 active | viability, % at 10 µM;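 active means viability at or under a set limit, the compound median less 4 SD, cut at about 6% in these data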;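 further: 0% = Hyamine 1622 control at 20 µM and 100% = untreated cell control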
Lung fibro prol – blocks proliferation of human lung fibroblasts; LL 47 human lung fibroblast viability, ATP luminescence; hits give low values; viability, % at 10 µM; 1.1% of 85,000 active; AID 719;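 active means viability at or below 50% in the single dose screen; inactive means viability above 50%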;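 further: compound exposure lasted 72 h before the ATP readout; 100% = median luminescence of untreated cell-only wells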
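Material: human LL 47 lung fibroblast cells; quantity: 1,150 cells/well; medium: IMEM plus 15% FBS; doses: 0.1% DMSO in all compound wells; timing: overnight attachment after seeding, then 72 h compound exposure at 37 °C; detection: CellTiter-Glo luminescence; measure: % viability of median cell-only signal; controls: cell-only wells, no compound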
H69AR growth 86K – growth inhibitors of human H69AR lung tumor cells | H69AR lung tumor viability, ATP luminescence, 72 h; hits give low values | viability, % at 10 µM | 6% of 85,000 active;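 active means viability at or below 40%; inactive means viability above 40%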;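 further: multidrug resistant small cell line overexpressing MRP-1 efflux transporter; 100% = mean luminescence of untreated control wells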
* = called active by the depositor. Many of the other results were omitted from the sample, so hits are more common in it than they were.

Results for COc1ccc(OC)c(NC(=O)C2CCCN(S(=O)(=O)c3cccc4nsnc34)C2)c1 (configuration not stated) ?
HUVEC inhibit: 86; PTEN del growth: 85; bCat KO growth: 96; Lung fibro prol: 93; H69AR growth 86K: 40*

What do the screens show for `O=C(COc1ccccc1)N/N=C/c1ccc(O[C@@H]2O[C@H](CO)[C@@H](O)[C@H](O)[C@H]2O)cc1`?
PTEN del growth: 106; bCat KO growth: 100

What do the screens show for `O=C1c2ccccc2C(O)(Cc2ccccc2)N1c1ccc2c(c1)OCO2` (configuration not stated)?
HUVEC inhibit: 81; PTEN del growth: 59; bCat KO growth: 74; Lung fibro prol: 89; H69AR growth 86K: 84

Results for Cc1sc2nc3ccc(NCc4ccco4)nn3c(=O)c2c1C ?
PTEN del growth: 18; bCat KO growth: 27

How did CC1=C(C(=O)OCc2ccc3c(c2)OCO3)C(c2ccc(F)cc2)NC(=O)N1 (configuration not stated) do in these assays?
PTEN del growth: 32; bCat KO growth: 33

Results for Cc1cc(Nc2ccccc2)nn1C(=O)c1ccc(Br)cc1 ?
HUVEC inhibit: 69; PTEN del growth: 102; bCat KO growth: 99; Lung fibro prol: 97; H69AR growth 86K: 29*

What do the screens show for `CCOC(=O)c1sc(NC(=O)CSc2nnnn2-c2ccc(C)cc2C)nc1C`?
HUVEC inhibit: 25*; PTEN del growth: 88; bCat KO growth: 94; Lung fibro prol: 100; H69AR growth 86K: 84

Results for Cc1ccc2c(c1)[nH]c1c(N3CCN(Cc4ccccc4)CC3)ncnc12 ?
HUVEC inhibit: 15*; PTEN del growth: 9; bCat KO growth: 7; Lung fibro prol: 92; H69AR growth 86K: 56

Results for COc1ccc(/C=C/C(O)=C2/C(=O)N(C)C3(C)CC2c2ccccc2O3)cc1 (configuration not stated) ?
HUVEC inhibit: 82; PTEN del growth: 1.4*; bCat KO growth: 1.8*; Lung fibro prol: 76; H69AR growth 86K: 3.0*

How did CC1(C)CC(=O)C2=C(C1)OC1=C(C(=O)CC(C)(C)C1)C2c1ccc(O)cc1O do in these assays?
HUVEC inhibit: 25*; PTEN del growth: 1.8*; bCat KO growth: 2.1*; Lung fibro prol: 17*; H69AR growth 86K: 2.2*

What do the screens show for `O=C(Nc1ccc(Br)cc1)c1ccc(N2C(=O)C3CC=C(Cl)CC3C2=O)cc1` (configuration not stated)?
HUVEC inhibit: 36; PTEN del growth: 85; bCat KO growth: 89; Lung fibro prol: 92; H69AR growth 86K: 25*

Results for CN(CC(=O)Nc1ccc(N2CCOCC2)cc1)CC(=O)Nc1ccc(Cl)cc1[N+](=O)[O-] ?
PTEN del growth: 86; bCat KO growth: 87

What do the screens show for `COC(=O)c1ccc(C)c(NS(=O)(=O)c2ccc3c(c2)OCCO3)c1`?
HUVEC inhibit: 47; PTEN del growth: 18; bCat KO growth: 21; Lung fibro prol: 60; H69AR growth 86K: 30*

What do the screens show for `CCc1ccc(OCC(=O)Nc2ccc(S(=O)(=O)N3CCCC3)cc2)c(Br)c1`?
HUVEC inhibit: 61; PTEN del growth: 78; bCat KO growth: 70; Lung fibro prol: 104; H69AR growth 86K: 30*

What do the screens show for `CN(C)c1ccc(C2C=C(c3ccc(Cl)cc3OC(F)F)Nc3ncnn32)cc1` (configuration not stated)?
HUVEC inhibit: 57; PTEN del growth: 18; bCat KO growth: 16; Lung fibro prol: 83; H69AR growth 86K: 14*

What do the screens show for `COc1ccc(-c2c(C)nn3c(N4CCC(C(=O)NCCN(C)C)CC4)cc(C)nc23)cc1OC`?
HUVEC inhibit: 72; PTEN del growth: 80; bCat KO growth: 69; Lung fibro prol: 83; H69AR growth 86K: 30*

What do the screens show for `CCN(CC)c1ccc2cc(-c3nc4ccccc4n3C)c(=O)oc2c1`?
HUVEC inhibit: 21*; PTEN del growth: 15; bCat KO growth: 15; Lung fibro prol: 51; H69AR growth 86K: 20*

Results for CCOC(=O)NS(=O)(=O)c1ccc(CCNC(=O)c2cc(C)on2)cc1 ?
PTEN del growth: 102; bCat KO growth: 94

How did Cc1cc(C)c(S(=O)(=O)n2ccc3ccccc32)c(C)c1 do in these assays?
HUVEC inhibit: 89; PTEN del growth: 75; bCat KO growth: 75; Lung fibro prol: 98; H69AR growth 86K: 7.8*

What do the screens show for `Cc1ccc(S(=O)(=O)c2c(N)n(-c3ccccc3)c3nc4ccccc4nc23)cc1`?
PTEN del growth: 72; bCat KO growth: 79

Results for CC(C)c1ccc(-c2c(C#N)c(N)nc(SCC(=O)N3CCCCC3)c2C#N)cc1 ?
HUVEC inhibit: 28*; PTEN del growth: 87; bCat KO growth: 90; Lung fibro prol: 72; H69AR growth 86K: 63

What do the screens show for `Cc1nn2c(-c3ccccc3)nnc2c2ccccc12`?
HUVEC inhibit: 63; PTEN del growth: 75; bCat KO growth: 65; Lung fibro prol: 98; H69AR growth 86K: 39*

What do the screens show for `O=C(Nc1ccc(Cl)cc1C(=O)N1CCOCC1)c1cccc([N+](=O)[O-])c1`?
PTEN del growth: 103; bCat KO growth: 95

How did CCCCNc1c(N)n(CCCC)c(=O)[nH]c1=O do in these assays?
PTEN del growth: 100; bCat KO growth: 95

How did CCc1nnc(NC(=O)c2c(O)c3cccc4c3n(c2=O)CC4)s1 do in these assays?
HUVEC inhibit: 85; Lung fibro prol: 86; H69AR growth 86K: 1.8*

What do the screens show for `Cn1c(C(=O)NCCN2CCOCC2)cc2c(=O)n(C)c3ccccc3c21`?
HUVEC inhibit: 89; PTEN del growth: 91; bCat KO growth: 91; Lung fibro prol: 97; H69AR growth 86K: 88

How did CCC(=O)N(Cc1ccco1)c1nc(C(=O)Nc2ccc(Cl)cc2)c(C)s1 do in these assays?
PTEN del growth: 72; bCat KO growth: 81

How did CN1CCN(c2nc3ccccc3nc2C(C#N)C(=O)OC2CCCCC2)CC1 (configuration not stated) do in these assays?
HUVEC inhibit: 3.7*; PTEN del growth: 50; bCat KO growth: 52; Lung fibro prol: 71; H69AR growth 86K: 19*

How did COc1cc(C(=O)O/N=C2/C=CC(=O)C(C)=C2C)cc(OC)c1OC do in these assays?
PTEN del growth: 2.5*; bCat KO growth: 18

How did CCOc1ccc(S(=O)(=O)N2CCN(c3ccc(OC)cc3)CC2)c2cccnc12 do in these assays?
HUVEC inhibit: 96; PTEN del growth: 95; bCat KO growth: 82; Lung fibro prol: 96; H69AR growth 86K: 35*

Results for CC(C)C(=O)NC(c1ccco1)c1ccc2cccnc2c1O (configuration not stated) ?
HUVEC inhibit: 2.1*; PTEN del growth: 2.0*; bCat KO growth: 3.5*; Lung fibro prol: 14*; H69AR growth 86K: 1.9*

What do the screens show for `O=C(COC(=O)Cc1ccc2c(c1)OCCO2)Nc1ccc(S(=O)(=O)N2CCCC2)cc1`?
PTEN del growth: 107; bCat KO growth: 98

How did CC1(C)Cc2c(sc3nc(-c4ccccc4)n(N)c(=O)c23)CO1 do in these assays?
HUVEC inhibit: 114; PTEN del growth: 89; bCat KO growth: 82; Lung fibro prol: 99; H69AR growth 86K: 94

Assay outcomes as filed in PubChem.
